This is a sample that favours compounds with a hit; in the whole collection about 2.8% have one here.
SR-BI uptake up: SR-BI HDL lipid transfer activation. 320,000 compounds, 0.096% hits. CHO ldlA[mSR-BI] cells, DiI-HDL uptake fluorescence, 3 h; 100 = double the neutral-control signal. AID 504775. activation, % at 12.5 µM;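 active means mean replicate activation of at least 60% and every replicate at or above 60%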;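 further: 0% = median plate neutral-control signal and 100% = twice that signal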
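system = CHO ldlA[mSR-BI] cells, LDL receptor-null, SR-BI overexpressing | medium = Ham's F12 with 0.5% BSA, HEPES 25 mM, pH 7.4 | probe or stimulus = DiI-HDL 10 µg/mL | compound dosing = single-point compound dose | incubation = compound exposure 3 h, 37 °C | technique = DiI fluorescence, bottom read | read-out = cell-associated DiI fluorescence as measure of HDL uptake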
CAL PDZ FP-1: blocks peptide binding to human CAL PDZ domain; purified CAL PDZ, TMR-peptide fluorescence polarization, 1 h; inhibition, % at 20 µM; 330,000 compounds, 0.02% hits;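 active means highest replicate inhibition of at least 40%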;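 further: plate controls were DMSO neutral control wells for no effect and unlabeled competitor peptide control wells for full effect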
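Test system: tagged CAL PDZ domain / Buffer or medium: sodium phosphate/NaCl buffer pH 7.4 with TCEP, IgG, Thesit / Reagent: TMR-labelled reporter peptide T*-PRC34 bound in PDZ groove / Compound dosing: single point, 20 µM / Schedule: 1 h incubation at room temperature before polarization reading / Technique: fluorescence polarization (mP) / Benchmarks: unlabelled peptide, DMSO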
dFosB act: mouse delta FosB homodimer activation; P13346; purified delta FosB, TAMRA-CDK5 oligo fluorescence polarization; percent of positive-control signal above neutral wells; activation, % at 25 µM; 340,000 compounds, 0.99% hits; AID 493131;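 active means mean activation above about 17%, with every replicate also reaching it, limit read from the data, passing the limit was not always enough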
Target sequence (P13346 whole entry, looked up): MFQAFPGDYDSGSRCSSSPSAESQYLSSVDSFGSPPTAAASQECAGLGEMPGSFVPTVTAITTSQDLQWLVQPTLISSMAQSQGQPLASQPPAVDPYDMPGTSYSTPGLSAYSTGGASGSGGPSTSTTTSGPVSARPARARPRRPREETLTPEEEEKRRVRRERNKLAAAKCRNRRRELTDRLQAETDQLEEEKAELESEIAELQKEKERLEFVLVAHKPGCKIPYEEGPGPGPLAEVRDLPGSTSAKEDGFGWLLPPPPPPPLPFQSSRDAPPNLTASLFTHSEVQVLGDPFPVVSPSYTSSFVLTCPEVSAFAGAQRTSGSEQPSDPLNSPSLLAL
SR-BI DiI inh: mouse SR-BI HDL lipid transfer inhibition | Q61009 | inhibition, % at 12.5 µM | ldlA[mSR-BI] CHO cells, DiI-HDL uptake fluorescence, 3 h | 320,000 compounds, 0.96% hits;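 active means mean replicate inhibition of at least 70% and a set share of replicates each scoring 70 or more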;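 further: 0% = median of neutral control wells and 100% = median of positive control wells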
CAL PDZ FP-2: CAL PDZ (human) peptide binding inhibition; Q9HD26; purified CAL PDZ, TMR-peptide fluorescence polarization, 1 h; inhibition, % at 24.9 µM; 300,000 compounds, 0.92% hits;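 active means mean inhibition of at least 30% with at least half of replicates also reaching 30%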;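 further: 0% = DMSO neutral control and 100% = excess unlabeled competitor peptide PRC23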
* hit, by the source's call; i = inactive; · = no result given.

SMILES | SR-BI uptake up | CAL PDZ FP-1 | dFosB act | SR-BI DiI inh | CAL PDZ FP-2
Cc1ccc(N2CCN(CCCN3C(=O)C4CCCN4C3=O)CC2)cc1 (stereo not drawn) | 5.6 | 0.0 | 2.2 | -5.6 | 51.7*
CCCCNc1c(-c2ccc(SC3CCCCC3)c(OC)c2)nc2ccc(Cl)cn12 | -75.2 | 0.1 | 2.8 | 75.2* | -2.9
O=C(COc1ccc(Br)cc1)Nc1ccccc1C(=O)N1CCOCC1 | 30.4 | -0.6 | 4.2 | -30.5 | -4.5
Cc1ccc(NC(=O)c2cc(=O)c3ccccc3o2)cc1S(=O)(=O)N1CCCCC1 | -80.3 | -3.5 | -6.3 | 80.3* | -2.3
O=C(Nc1ccc(Cl)c(S(=O)(=O)N2CCOCC2)c1)c1ccccn1 | -1.6 | -1.8 | -14.6 | 1.6 | ·
Cc1ccc(S(=O)(=O)N2CCN(c3nc(CN4CCCC4)nc4sc(C)c(C)c34)CC2)cc1 | 15.2 | -1.7 | 10.1 | -15.2 | -3.3
Cc1cc(/C=N/NC(=O)c2cccc(F)c2)c(C)n1-c1ccccc1 | -73.0 | -4.0 | -9.5 | 73.0* | -1.5
CCOC(=O)c1ccc(S(=O)(=O)N2CCN(S(=O)(=O)CC)CC2)cc1 | 21.4 | -2.0 | -5.5 | -21.4 | 64.9*
Cc1cccc(N2CC(C)Cn3c2nc2c3c(=O)[nH]c(=O)n2C)c1 (stereo not drawn) | -5.2 | -0.1 | -8.8 | 5.2 | -3.4
COc1cccc(CN(C)CC(=O)Nc2cc3oc4ccccc4c3cc2OC)c1 | -77.5 | -2.4 | -9.0 | 77.5* | -0.1
Cn1c(N=Nc2ccc(N3CCOCC3)cc2)[n+](C)c2ccccc21 | 27.1 | 0.4 | 40.3* | -27.1 | 18.6
Cc1ccc(C)c2sc(NC(=O)c3ccc(N4CCCCC4)c([N+](=O)[O-])c3)nc12 | -71.2 | -1.5 | 5.9 | 71.2* | -4.9
CC(=O)N1CCN(C(=O)COC(=O)c2oc3ccccc3c2C)CC1 | -51.0 | 1.1 | -5.8 | 51.0 | -0.8
O=S(=O)(CCNC1CC1)NC1CCCCC1 | -12.6 | -0.7 | 0.0 | 12.6 | 5.1
Cc1ccc(S(=O)(=O)CCC(=O)Nc2cccc(S(=O)(=O)N3CCCCCC3)c2)cc1 | 19.9 | -1.4 | -4.0 | -19.9 | 31.9*
CSc1nc(N)nc2c1ncn2CC(=O)NCc1ccccc1 | 3.8 | -0.8 | 7.2 | -3.8 | -1.9
Cc1cc(NC(=O)CN2C(=O)S/C(=C\c3ccccc3)C2=O)no1 | -6.3 | -0.6 | 1.3 | 6.3 | 0.9
CCN(CC(=O)Nc1ccc(OC)cc1)C(=O)Cc1cccs1 | 13.3 | -2.1 | -3.5 | -13.2 | 0.6
Cc1ccc2cc3c(N)c4c(C)ccc(C)c4nc3nc2c1 | 11.8 | -2.1 | 29.0* | -11.8 | -1.8
Cc1ccc(NC(=O)[C@@H]2CCC(=O)N2C2OC(=O)c3ccccc32)cc1Cl (stereo partly drawn) | 21.0 | 0.8 | -2.1 | -21.0 | -2.9
CN1CCN(C(=O)Cn2ncc3c([nH]c4ccccc43)c2=O)CC1 | 2.8 | 0.1 | -13.4 | -2.8 | -3.5
CC(Oc1ccc(Cl)cc1Cl)C(=O)Nc1ccc2oc(-c3ccncc3)nc2c1 (stereo not drawn) | -77.5 | · | -9.9 | 77.5* | -2.8
CC(=O)c1ccc(OCCNS(=O)(=O)c2ccc(-n3cnnn3)cc2)cc1 | 12.1 | -2.2 | -0.7 | -12.1 | 1.9
Cc1c(C(=O)Nc2ccc(F)cc2)oc2ccc(S(=O)(=O)N3CCCC3)cc12 | -19.1 | -0.7 | -0.5 | 19.1 | ·
CCOc1ccc(CCNC(=O)C2CCN(c3nn4c(=O)cc(C)nc4s3)CC2)cc1OCC | -72.0 | -0.6 | -5.3 | 72.0* | -1.0
SMILES | SR-BI uptake up | CAL PDZ FP-1 | dFosB act | SR-BI DiI inh | CAL PDZ FP-2
Cc1cccc(C)c1N(CC(=O)N1CCOCC1)S(C)(=O)=O | 3.4 | · | -6.2 | -3.4 | 44.3*
O=C(NCCc1cccc(F)c1)C1CCC(=O)N(C2CCCCCC2)C1 (stereo not drawn) | -17.2 | -0.6 | -6.1 | 17.2 | ·
COc1ccc(OC)c(C(=O)COC(=O)c2cccnc2SC)c1 | -32.0 | -1.9 | -19.9 | 32.0 | 35.3*
CC(C)(C)c1ccc(C(=O)NCc2nnc(SCC(=O)NCC3CCCO3)o2)cc1 (stereo not drawn) | 4.9 | -0.8 | -3.1 | -4.9 | ·
Cc1[nH]c2ccccc2c1C(=O)CSc1ccccc1 | 4.6 | 0.0 | 6.4 | -4.6 | -2.3
N#CCNC(=O)c1nn2c(C(F)(F)F)cc(-c3ccccc3)nc2c1Br | -19.9 | · | 14.8 | 19.9 | 74.9*
O=C(CCS(=O)(=O)c1ccccc1)Nc1ccccc1-c1nc2ccccc2s1 | -71.9 | -1.9 | 1.5 | 71.9* | 0.4
CCC(=O)NC(=S)Nc1cccc(NC(=O)c2ccc(Cl)cc2Cl)c1 | -80.8 | -1.6 | 2.2 | 80.8* | -4.5
COc1cc(NC(=O)c2ccc(C)cc2C)ccc1NC(=O)c1cccs1 | -84.1 | -2.5 | -2.1 | 84.1* | 1.9
Cc1nc(NCCc2ccc(F)cc2)c(C#N)c(C)c1[N+](=O)[O-] | -42.9 | 0.1 | 2.0 | 42.9 | -5.7
CCN(CC)CCNc1ccnc2cc(Cl)ccc12 | 39.1 | -2.4 | 8.9 | -39.1 | -1.1
O=C(CSc1nnc(-c2ccccn2)n1Cc1ccccc1)Nc1ccc2c(c1)OCO2 | -0.2 | · | 2.5 | 0.2 | 32.1*
N/C(=N\OC(=O)c1ccc2c(c1)OCO2)c1ccc(Cl)cc1 | -9.7 | 0.6 | -10.7 | 9.7 | 1.6
O=C(N/N=C\c1cc(Br)ccc1O)c1ccc(S(=O)(=O)N2CCCCC2)cc1 | -136.8 | 0.5 | 2.1 | 136.8* | 3.8
COC(=O)c1c(-c2ccsc2)sc2ccc(-c3cc(OC)c(OC)c(OC)c3)cc12 | -74.7 | -2.7 | -6.2 | 74.8* | -3.4
CC(=O)n1nc(-c2ccncc2)nc1SCC(=O)Nc1cccc(Cl)c1 | 5.0 | -1.5 | -8.6 | -5.0 | 44.5*
N=c1c2c(ncn1CCCO)Oc1cc(O)ccc1C2c1ccccc1 (stereo not drawn) | 16.8 | -2.1 | 0.4 | -16.8 | 39.0*
CC(O)CN(CC(C)O)c1ccc2c(c1)Cc1cc([N+](=O)[O-])ccc1-2 (stereo not drawn) | -89.5 | -0.9 | -7.0 | 89.5* | 0.4
CC(C)Oc1ccc(CNC(=O)c2cc(S(=O)(=O)N3CCOCC3)cn2C)cc1 | -14.1 | 0.1 | -7.7 | 14.1 | ·
COc1cc(CNc2nc(C)c([N+](=O)[O-])c(C)c2C#N)cc(OC)c1 | -75.8 | -1.3 | -3.4 | 75.8* | -13.9
Cc1cc(NC(=O)CCN2C(=O)/C(=C\c3ccccc3)SC2=S)no1 | -5.7 | 0.8 | 40.4* | 5.7 | -4.1
COC(=O)Cn1cc(S(=O)(=O)NCc2ccc(C)cc2)c2cc([N+](=O)[O-])ccc21 | -21.2 | -0.3 | -4.7 | 21.2 | -0.9
CCOC(=O)c1c(NC(=O)CN2CCC(C)CC2)sc(C)c1C | 3.3 | 11.2 | 7.7 | -3.3 | 45.5*
COc1cccc(NC(=O)CN(C)C(=O)c2cc(S(=O)(=O)N3CCCCCC3)ccc2OC)c1 | -13.7 | -0.4 | -4.7 | 13.7 | -4.9

Source: PubChem BioAssay
